Consider 2 molecules from PMC4113001 (Biochimica et biophysica acta, 2011).

Each structure is given as a SMILES string.

One experiment has as its target CRBPI and II. As to conditions: 19F NMR estimate; cited from earlier work.
The next experiment addresses T1, CRBPII (Rattus norvegicus, UniProt P06768).
T1 sequence (P06768 1-134): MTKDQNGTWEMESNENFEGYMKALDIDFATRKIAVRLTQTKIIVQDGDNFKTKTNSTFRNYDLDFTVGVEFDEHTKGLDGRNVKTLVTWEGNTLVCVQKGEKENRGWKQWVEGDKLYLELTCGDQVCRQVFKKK
In kind it is binding. As to conditions: excitation spectra pre- and post-column. The essentials:
(§1)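 Sephadex G-50 (fine) was equilibrated for several days in 20 mM KH2PO4, 100 mM KCl, pH 7.4. Small syringe columns were poured, a separate one for each protein–ligand pair. E. coli-expressed, FPLC-purified protein carried bound retinol. Excitation spectra of the complex were recorded before and after passage, with roughly equivalent free retinol in buffer as reference. Blanks were subtracted.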

Experiment [1] addresses T2, CRBPI (Rattus norvegicus, UniProt P02696).
T2 sequence (P02696 1-135): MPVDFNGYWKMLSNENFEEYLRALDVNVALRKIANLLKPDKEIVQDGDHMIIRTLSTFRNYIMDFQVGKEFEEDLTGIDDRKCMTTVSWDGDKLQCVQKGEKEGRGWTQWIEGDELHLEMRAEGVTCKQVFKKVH
In kind it is binding. As to conditions: excitation spectra pre- and post-column. The essentials: as §1

The target of experiment [2] is T2, CRBPI. The experiment in a line: Fluorescence titration binding of retinoids to CRBPI. To be noted: for affinity of CRBPI compared to CRBPII (fold stronger): ratio of Kd′ values CRBPII/CRBPI.

In the case of `CC1=C(/C=C/C(C)=C/C=C/C(C)=C/CO)C(C)(C)CCC1` [all-trans-retinol], at CRBPI and II, the “Kd′ value of CRBPI relative to CRBPII (fold less)” value was 10–100 fold. At CRBPII, the “elution of complex with CRBPII through Sephadex G-50” value is “bound”. At CRBPI [1], the “elution of complex with CRBPI through Sephadex G-50” value is recorded as “bound”. In addition, the “affinity of CRBPI compared to CRBPII (fold stronger)” value at CRBPI [2] is on record as ~ 3 fold.
Turning to `CC1=C(/C=C/C(C)=C\C=C\C(C)=C\CO)C(C)(C)CCC1` [9-cis-retinol], the “elution of complex with CRBPII through Sephadex G-50” value on CRBPII is “eluted bound”. The “elution of complex with CRBPI through Sephadex G-50” value on CRBPI [1] is reported as “eluted bound”. Further, on CRBPI [2] (ratio of Kd′ values), the “CRBPI affinity for 9-cis-retinol relative to all-trans- and 13-cis-retinol (fold lower)” value was ~ 3 fold. On CRBPI [2], the “affinity of CRBPI compared to CRBPII (fold stronger)” value is reported as ~ 6 fold.
